Activity calls are given as the source filed them. The calls are words filed in the database; no cut-off is given here.
Legend:
[1] = target: T1, Gastric triacylglycerol lipase (Canis lupus familiaris) (UniProt P80035); test: Inhibition of dog recombinant gastric lipase expressed in transgenic maize at 200 molar excess compound concentration pre-incubated for 2 hrs with enzyme before substrate addition by pH-stat technique; format: single protein; conditions: Stomach
T1 sequence (whole entry): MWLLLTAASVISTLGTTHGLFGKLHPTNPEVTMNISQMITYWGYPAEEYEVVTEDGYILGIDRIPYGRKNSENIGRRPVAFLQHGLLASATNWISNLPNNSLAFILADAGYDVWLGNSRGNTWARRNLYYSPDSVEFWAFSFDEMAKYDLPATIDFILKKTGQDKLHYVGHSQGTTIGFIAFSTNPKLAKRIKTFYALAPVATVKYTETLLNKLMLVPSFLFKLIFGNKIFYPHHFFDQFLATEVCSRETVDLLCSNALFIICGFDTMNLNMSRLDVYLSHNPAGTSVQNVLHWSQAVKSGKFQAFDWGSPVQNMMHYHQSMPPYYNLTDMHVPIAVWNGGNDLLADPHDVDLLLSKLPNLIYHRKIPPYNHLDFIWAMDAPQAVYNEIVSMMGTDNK

[2] = target: T2, Pancreatic lipase-related protein 2 (Cavia porcellus) (UniProt P81139); test: Inhibition of guinea pig recombinant PLRP2 expressed in Aspergillus oryzae at 200 molar excess compound concentration pre-incubated for 2 hrs with enzyme before substrate addition by pH-stat technique
T2 sequence (whole entry): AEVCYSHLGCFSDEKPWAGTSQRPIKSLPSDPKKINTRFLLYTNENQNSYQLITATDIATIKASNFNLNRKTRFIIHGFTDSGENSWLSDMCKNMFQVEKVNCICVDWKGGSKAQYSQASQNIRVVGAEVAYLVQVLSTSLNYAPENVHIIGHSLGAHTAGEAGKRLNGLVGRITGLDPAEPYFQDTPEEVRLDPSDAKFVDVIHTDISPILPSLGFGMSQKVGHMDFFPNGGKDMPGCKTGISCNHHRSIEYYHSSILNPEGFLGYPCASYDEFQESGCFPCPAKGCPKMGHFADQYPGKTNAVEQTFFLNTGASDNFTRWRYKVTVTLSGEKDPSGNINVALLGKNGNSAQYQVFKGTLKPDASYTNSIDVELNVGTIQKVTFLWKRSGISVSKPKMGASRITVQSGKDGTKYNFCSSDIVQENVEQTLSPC

[3] = target: T3, Pancreatic triacylglycerol lipase (Homo sapiens) (UniProt P16233); test: Inhibition of human recombinant pancreatic lipase expressed in Pichia pastoris at 200 molar excess compound concentration pre-incubated for 2 hrs with enzyme before substrate addition by pH-stat technique
T3 sequence (whole entry): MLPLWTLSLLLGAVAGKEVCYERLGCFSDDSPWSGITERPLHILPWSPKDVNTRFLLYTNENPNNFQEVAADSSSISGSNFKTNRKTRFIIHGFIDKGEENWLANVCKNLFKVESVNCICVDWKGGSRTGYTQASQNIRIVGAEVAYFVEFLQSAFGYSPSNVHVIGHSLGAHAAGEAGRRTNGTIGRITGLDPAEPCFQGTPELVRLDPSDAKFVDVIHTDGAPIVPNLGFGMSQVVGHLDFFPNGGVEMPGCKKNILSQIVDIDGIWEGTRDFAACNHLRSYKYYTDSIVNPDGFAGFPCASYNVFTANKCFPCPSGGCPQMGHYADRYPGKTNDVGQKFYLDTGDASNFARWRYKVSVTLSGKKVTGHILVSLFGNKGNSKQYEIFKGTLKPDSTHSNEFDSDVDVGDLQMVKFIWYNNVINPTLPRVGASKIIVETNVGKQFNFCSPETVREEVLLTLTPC

[4] = system: Mycobacterium tuberculosis; test: Inhibition of Mycobacterium tuberculosis LipY pre-incubated for 30 mins with enzyme before substrate addition by pH-stat technique
Summary of the method: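 Without NaTDC, LipY was incubated 30 min at 25 °C with inhibitor at xI 2–100. Residual activity was determined by pH-stat at 37 °C on TC4 in 2.5 mM Tris-HCl pH 7.5, 300 mM NaCl, 3 mM NaTDC. xI50 was taken from activity versus molar excess. Isopropanol-only controls were run. At least duplicate.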

[5] = target: Monoacylglycerol lipase (Mycobacterium tuberculosis H37Rv) (UniProt O07427); test: Inhibition of Mycobacterium tuberculosis Rv0183 pre-incubated for 30 mins with enzyme before substrate addition by pH-stat technique
Sequence of Monoacylglycerol lipase (Mycobacterium tuberculosis H37Rv) (O07427 whole entry): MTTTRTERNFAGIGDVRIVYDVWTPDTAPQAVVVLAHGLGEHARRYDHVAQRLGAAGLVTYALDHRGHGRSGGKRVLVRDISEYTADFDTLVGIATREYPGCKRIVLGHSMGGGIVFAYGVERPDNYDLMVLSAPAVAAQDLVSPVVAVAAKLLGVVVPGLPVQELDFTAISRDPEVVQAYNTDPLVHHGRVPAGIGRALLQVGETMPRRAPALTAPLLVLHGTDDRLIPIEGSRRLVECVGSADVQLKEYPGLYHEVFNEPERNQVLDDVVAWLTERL
Summary of the method: (§1)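 Rv0183 was preincubated 30 min at 25 °C without NaTDC at inhibitor molar excess 2, 4, 20, 40 or 100. Residual monoglyceride lipase activity was measured by pH-stat at 37 °C with MC18 emulsion, pH 8.0, 3 mM NaTDC. xI50 was read from the residual-activity curve. Solvent controls were run. At least duplicate.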

[6] = target: T4, Cutinase 1 (Fusarium vanettenii) (UniProt P00590); test: Inhibition of Fusarium solani pisi cutinase pre-incubated for 30 mins with enzyme before substrate addition by pH-stat technique
T4 sequence (whole entry): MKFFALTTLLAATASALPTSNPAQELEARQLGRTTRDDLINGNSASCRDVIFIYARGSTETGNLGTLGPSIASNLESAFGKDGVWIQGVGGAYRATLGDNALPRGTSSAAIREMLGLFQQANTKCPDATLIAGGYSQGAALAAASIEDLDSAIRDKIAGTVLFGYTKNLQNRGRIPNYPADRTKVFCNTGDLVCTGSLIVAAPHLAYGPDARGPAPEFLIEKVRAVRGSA
Summary of the method: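 Cutinase was preincubated for 30 min at 25 °C in 2 mM NaTDC, substrate absent, at inhibitor molar excess xI 2, 4, 20, 40 or 100. Residual activity was measured by pH-stat at 37 °C on TC4 emulsion at pH 8.0 with 0.25 mM NaTDC. xI50 is the molar excess giving 50% activity. Isopropanol controls were run. At least duplicate.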

[7] = system: Mycobacterium tuberculosis; test: (§2) Inhibition of Mycobacterium tuberculosis LipY assessed as covalent bond formation with enzyme serine residue by measuring change in molecular weight of enzyme-compound complexes at 40 molar excess compound concentration pre-incubated for 30 mins with enzyme before substrate addition by MALDI-TOF mass spectrometry method
Summary of the method: (§3)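 Each enzyme was preincubated with the inhibitor for 30 min at 25 °C at xI 40, with the inhibitor taken from a 5 mg/mL isopropanol stock. Intact masses of native and inhibited protein were measured by MALDI-TOF. For tryptic mapping, 5–50 pmol protein was reduced with DTT, alkylated with iodoacetamide and digested overnight at 37 °C.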

[8] = system: Mycobacterium tuberculosis; test: Inhibition of Mycobacterium tuberculosis LipY assessed as half inactivation time pre-incubated with enzyme before substrate addition by pH-stat technique
Summary of the method: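 LipY was incubated with inhibitor at xI 4 at 25 °C without NaTDC for up to 1 h. At time points, residual activity was titrated by pH-stat at 37 °C on TC4 emulsion in 2.5 mM Tris-HCl pH 7.5, 300 mM NaCl, 3 mM NaTDC. Half-inactivation time came from the curve. Runs were done at least in duplicate.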

[9] = target: T1, Gastric triacylglycerol lipase (Canis lupus familiaris); test: Inhibition of dog recombinant gastric lipase expressed in transgenic maize pre-incubated for 30 mins with enzyme before substrate addition by pH-stat technique; format: tissue-based; conditions: Stomach
Summary of the method: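 Gastric lipase was incubated 30 min at 25 °C with 4 mM NaTDC at inhibitor xI 2–100. Residual activity was measured by pH-stat at 37 °C on TC4 emulsion in 150 mM NaCl, 2 mM NaTDC, 2 µM BSA, pH 5.5. xI50 is the molar excess halving activity. At least duplicate.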

[10] = target: T2, Pancreatic lipase-related protein 2 (Cavia porcellus); test: Inhibition of guinea pig recombinant PLRP2 expressed in Aspergillus oryzae pre-incubated for 30 mins with enzyme before substrate addition by pH-stat technique
[11] = target: T3, Pancreatic triacylglycerol lipase (Homo sapiens)
[12] = system: Mycobacterium tuberculosis; test: Inhibition of Mycobacterium tuberculosis LipY at 40 molar excess compound concentration pre-incubated for 30 mins with enzyme before substrate addition by pH-stat technique
[13] = target: Monoacylglycerol lipase (Mycobacterium tuberculosis H37Rv) (UniProt O07427); test: as §2, with “Rv0183” for “LipY”; summary of the method: as §3
[14] = target: Monoacylglycerol lipase (Mycobacterium tuberculosis H37Rv) (UniProt O07427); test: Inhibition of Mycobacterium tuberculosis Rv0183 assessed as half inactivation time pre-incubated with enzyme before substrate addition by pH-stat technique
Summary of the method: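 For the time course, Rv0183 was exposed to inhibitor at xI 4 at 25 °C without bile salt for 1 h. Residual activity was read at intervals by pH-stat at 37 °C using 100 µL MC18 in 15 mL 2.5 mM Tris-HCl pH 8.0, 150 mM NaCl, 3 mM NaTDC. t1/2 was derived from the curve. Runs were done at least in duplicate.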

[15] = target: Monoacylglycerol lipase (Mycobacterium tuberculosis H37Rv) (UniProt O07427); test: Inhibition of Mycobacterium tuberculosis Rv0183 assessed as residual enzyme activity pre-incubated for 30 mins with enzyme before substrate addition by pH-stat technique; summary of the method: as §1
[16] = target: T4, Cutinase 1 (Fusarium vanettenii); test: as §2, with “Fusarium solani pisi cutinase” for “Mycobacterium tuberculosis LipY”; summary of the method: as §3

CCCCCCCCCCCCCCCCCCOP1(=O)CCCC(C(=O)OC)=C(C)O1 (configuration not stated)
inhibition [1]: inactive | inhibition [2]: inactive | inhibition [3]: inactive | XI50 [4]: 0.59 molar excess | XI50 [5]: inactive | XI50 [6]: 0.95 molar excess

CCCCCCCCCCCCCCCCOP1(=O)CCCC(C(=O)OC)=C(C)O1 (configuration not stated)
Activity [7]: 444 Da | inhibition [1]: inactive | inhibition [2]: inactive | inhibition [3]: inactive | T1/2 [8]: 9.6 s | XI50 [4]: 0.83 molar excess | XI50 [5]: inactive | XI50 [6]: 0.56 molar excess

CCCCCCCCCCC[C@@H](C[C@@H]1OC(=O)[C@H]1CCCCCC)OC(=O)[C@H](CC(C)C)NC=O
XI50 [4]: 7.07 molar excess | XI50 [5]: > 200 molar excess | XI50 [6]: 2.52 molar excess | XI50 [9]: 5.6 molar excess | XI50 [10]: 0.53 molar excess | XI50 [11]: 18.4 molar excess

CCCCCC1CCP(=O)(OC)OC(C)=C1C(=O)OC (racemic)
inhibition [12]: 14%

CCCCCCCCCCCCCCCCCC[C@@H]1CC[P@@](=O)(OC)OC(C)=C1C(=O)OC (racemic)
inhibition [1]: inactive | inhibition [2]: inactive | inhibition [3]: inactive | XI50 [4]: 0.77 molar excess | XI50 [5]: 3.15 molar excess | XI50 [6]: 1.18 molar excess

CCCCCCCCCCCCCCCCCC[C@@H]1CC[P@](=O)(OC)OC(C)=C1C(=O)OC (racemic)
inhibition [1]: inactive | inhibition [2]: inactive | inhibition [3]: inactive | XI50 [4]: 7.47 molar excess | XI50 [5]: > 100 molar excess | XI50 [6]: 7.26 molar excess

CCCCCCCCCCCCCCCC[C@@H]1CC[P@@](=O)(OC)OC(C)=C1C(=O)OC (racemic)
inhibition [1]: inactive | inhibition [2]: inactive | inhibition [3]: inactive | XI50 [4]: 0.6 molar excess | XI50 [5]: 1.32 molar excess | XI50 [6]: 2.54 molar excess

CCCCCCCCCCCCCCCC[C@@H]1CC[P@](=O)(OC)OC(C)=C1C(=O)OC (racemic)
inhibition [1]: inactive | inhibition [2]: inactive | inhibition [3]: inactive | XI50 [4]: 3.47 molar excess | XI50 [5]: > 100 molar excess | XI50 [6]: 4.43 molar excess

CCCCCCCCCCCC[C@@H]1CC[P@@](=O)(OC)OC(C)=C1C(=O)OC (racemic)
inhibition [1]: inactive | inhibition [2]: inactive | inhibition [3]: inactive | XI50 [4]: 3.46 molar excess | XI50 [5]: 5.23 molar excess | XI50 [6]: 2 molar excess

CCCCCCCCCCCC[C@@H]1CC[P@](=O)(OC)OC(C)=C1C(=O)OC (racemic)
inhibition [1]: inactive | inhibition [2]: inactive | inhibition [3]: inactive | XI50 [4]: 6.14 molar excess | XI50 [5]: 2.44 molar excess | XI50 [6]: 3.63 molar excess

CCCCCCCCCC[C@@H]1CC[P@@](=O)(OC)OC(C)=C1C(=O)OC (racemic)
Activity [13]: 377 Da | inhibition [1]: inactive | inhibition [2]: inactive | inhibition [3]: inactive | T1/2 [14]: 86.4 s | Activity [15]: 6% | XI50 [4]: 2.81 molar excess | XI50 [5]: 1.13 molar excess | XI50 [6]: 1.98 molar excess

CCCCCCCCCC[C@@H]1CC[P@](=O)(OC)OC(C)=C1C(=O)OC (racemic)
inhibition [1]: inactive | inhibition [2]: inactive | inhibition [3]: inactive | XI50 [4]: 25.8 molar excess | XI50 [5]: 3.57 molar excess | XI50 [6]: 14.6 molar excess

CCCCC[C@@H]1CC[P@@](=O)(OC)OC(C)=C1C(=O)OC (racemic)
inhibition [1]: inactive | inhibition [2]: inactive | inhibition [3]: inactive | XI50 [4]: > 100 molar excess | XI50 [5]: 2.7 molar excess | XI50 [6]: 1.42 molar excess

CCCCC[C@@H]1CC[P@](=O)(OC)OC(C)=C1C(=O)OC (racemic)
inhibition [1]: inactive | inhibition [2]: inactive | inhibition [3]: inactive | XI50 [4]: > 100 molar excess | XI50 [5]: 3.79 molar excess | XI50 [6]: 26.2 molar excess

COC(=O)C1=C(C)OP(=O)(OC)CCC1 (racemic)
Activity [16]: 233 Da | inhibition [1]: inactive | inhibition [2]: inactive | inhibition [3]: inactive | inhibition [12]: 14% | XI50 [4]: > 100 molar excess | XI50 [5]: 30.5 molar excess | XI50 [6]: 1.39 molar excess

COP1(=O)CCCC(CO)=C(C)O1 (racemic)
inhibition [1]: inactive | inhibition [2]: inactive | inhibition [3]: inactive | XI50 [4]: inactive | XI50 [5]: inactive | XI50 [6]: > 100 molar excess

CO[P@@]1(=O)CC[C@@H]2COC(=O)C2=C(C)O1 (racemic)
inhibition [1]: inactive | inhibition [2]: inactive | inhibition [3]: inactive | inhibition [12]: 14% | XI50 [4]: > 100 molar excess | XI50 [5]: 41.6 molar excess | XI50 [6]: 4.49 molar excess

CO[P@]1(=O)CC[C@@H]2COC(=O)C2=C(C)O1 (racemic)
inhibition [1]: inactive | inhibition [2]: inactive | inhibition [3]: inactive | inhibition [12]: 14% | XI50 [4]: > 100 molar excess | XI50 [5]: 43.2 molar excess | XI50 [6]: 8.77 molar excess

From ChEMBL document CHEMBL2177030
